Common to all, as to assay type: functional
The species entered for assay [1] is Rattus norvegicus. The experiment in a line: Ability to inhibit iron-dependent lipid peroxidation in rat brain homogenate using MDA (malondialdehyde) formation assay. In a few lines: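 Incubations at 37 °C contain 20% ethanol and compound up to 300 μM, and are started with 200 μM Fe2+. They are stopped after 20 min with ice-cold 12.5% TCA in 0.8 N HCl. Readout is TBAR formation, reported as IC50 or % inhibition at 300 μM.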

Assay [2] is filed under the species Rattus norvegicus. The experiment in a line: Ability to inhibit iron-dependent lipid peroxidation in rat brain homogenate using MDA (malondialdehyde) formation assay at 300 uM.
The species named for assay [3] is Mus musculus. The experiment in a line: Lowest effective dose in a mouse head injury model was reported. Put shortly: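 Unanesthetized male CF-1 mice, 16–22 g; concussive head injury by weight drop (900 g cm for 16–20 g mice, 950 g cm for 20–22 g). Vehicle or compound given blindly as iv bolus 3–5 min post-injury; vehicle 0.05 N HCl or 0.5% Tween 80. Four groups of 20 per trial (vehicle plus three doses). Grip test on suspended taut string at 1 h; group score as mean time on string.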

The subject of assay [4] is Mus musculus. Briefly: Evaluated in a potassium cyanide lethality (cytotoxic hypoxia) model against male CF-1 mice at a dose 30 mg/kg administered intravenously. The conditions noted are these: route intravenous.
In assay [5] the test system is Mus musculus. The experiment in a line: Evaluated in a potassium cyanide lethality (cytotoxic hypoxia) model against male CF-1 mice at 100 mg/kg administered intravenously. The conditions noted are these: route intravenous.
The subject of assay [6] is Mus musculus. The experiment in a line: Percent increase in KCN lethality (cytotoxic hypoxia) model against male CF-1 mice at a dose 30 mg/kg administered intravenously. The conditions noted are these: route intravenous.
Assay [7] relates to Mus musculus. The experiment in a line: Percent increase in KCN lethality (cytotoxic hypoxia) model against male CF-1 mice at a dose 100 mg/kg administered intravenously. The conditions noted are these: route intravenous.

The term IC50 denotes the concentration that gives 50% inhibition. A high value points to weaker potency in that assay. Compound `Cc1c(C)c2c(c(C)c1O)CC[C@@](C)(CCC[C@H](C)CCC[C@H](C)CCCC(C)C)O2` [ALPHA-TOCOPHEROL] returned an IC50 in the assay listed under Rattus norvegicus [1] of 30 µM.
One may read the inhibition as the change of the read-out against control, counted positive when it falls. Read a low inhibition as little suppression. In the assay filed under Rattus norvegicus [2], `C[C@]12CC[C@H]3[C@@H](CCC4=CC(=O)CC[C@@]43C)[C@@H]1CC[C@@H]2C(=O)CN1CCN(c2ccccn2)CC1` had an inhibition of 9%.
Same read-out and setting: next, `C[C@]12CCC(=O)C=C1CCC1C2=CC[C@@]2(C)C1CC[C@]2(O)C(=O)CN1CCNCC1` (some centres undefined): 15%.
`C[C@]12CCC(=O)C=C1CCC1C2=CC[C@@]2(C)C1CC[C@]2(O)C(=O)CN1CCN(CCO)CC1` (some centres undefined) returned an inhibition in the assay listed under Rattus norvegicus [2] of 0%.
For the compound `C[C@@H]1C[C@H]2[C@@H]3CCC4CC(=O)CC[C@]4(C)C3=CC[C@]2(C)[C@@]1(O)C(=O)CN1CCN(c2ccccn2)CC1` (some centres undefined), the inhibition in the assay filed under Rattus norvegicus [2] stood at 31%.
Consider `C[C@]12C=CC(=O)C=C1CCC1C2[C@H](O)C[C@@]2(C)C1CC[C@]2(O)C(=O)CN1CCN(c2ccccn2)CC1` (some centres undefined), for which the inhibition in the assay filed under Rattus norvegicus [2] was 0%.
In the assay listed under Rattus norvegicus [1], `C[C@]12CCC(=O)C=C1CCC1C2=CC[C@@]2(C)C1CC[C@]2(O)C(=O)CN1CCN(c2cccc(N3CCCC3)n2)CC1` (some centres undefined) displayed a half-maximal inhibitory concentration (IC50) of 57 µM.
`C[C@]12CCC(=O)C=C1CCC1C2=CC[C@@]2(C)C1CC[C@]2(O)C(=O)CN1CCN(c2ccccn2)CC1` (some centres undefined) showed a Lowest effective dose in the assay listed under Mus musculus [3] of 10 mg/kg. The compound further registered an inhibition in the assay listed under Rattus norvegicus [2] of 23%.
On to `CC(=O)N(O)CCCCCNC(=O)CCC(=O)N(O)CCCCCNC(=O)CCC(=O)N(O)CCCCCN` [DEFEROXAMINE], for which, in the assay listed under Rattus norvegicus [1], the IC50 was determined as 112 µM.
Regarding `C[C@]12CCC(=O)C=C1CCC1C2=CC[C@@]2(C)C1CC[C@]2(O)C(=O)CN1CCN(c2cc(N3CCCC3)nc(N3CCCC3)n2)CC1.O=C(O)/C=C/C(=O)O` (some centres undefined), the “Increase in LD50” value was 0% in the assay with Mus musculus [4] and 33% in the assay with Mus musculus [5]. Further, the Lowest effective dose in the assay filed under Mus musculus [3] turned out to be 1 mg/kg. The same compound showed an inhibition in the assay filed under Rattus norvegicus [2] of 25%.
In turn, `COc1cccc(N2CCN(CC(=O)[C@@]3(O)CCC4C5CCC6=CC(=O)CC[C@]6(C)C5=CC[C@@]43C)CC2)n1` (some centres undefined) registered a half-inhibitory concentration (IC50) in the assay listed under Rattus norvegicus [1] of 101 µM.
In the case of `COc1ccccc1N1CCN(CC(=O)[C@@]2(O)CCC3C4CCC5=CC(=O)CC[C@]5(C)C4=CC[C@@]32C)CC1` (some centres undefined), the inhibition in the assay listed under Rattus norvegicus [2] is 37%.
On the same count and under the same terms, next, `C[C@]12CCC(O)CC1CC[C@@H]1[C@@H]2C(=O)C[C@@]2(C)[C@H]1CC[C@]2(O)C(=O)CN1CCN(c2ccccn2)CC1` (some centres undefined): 3%.
`CCNc1cccnc1N1CCN(CC(=O)[C@H]2[C@H](C)CC3C4CCC5=CC(=O)C=C[C@]5(C)C4=CC[C@@]32C)CC1.O=C(O)/C=C/C(=O)O` (some centres undefined) returned a Lowest effective dose in the assay filed under Mus musculus [3] of 0.03 mg/kg. In the assay filed under Rattus norvegicus [1], the half-inhibitory concentration (IC50) was 15 µM.
As to `C[C@]12CCC(=O)C=C1CCC1C2C(=O)C[C@@]2(C)C1CC[C@]2(O)C(=O)CN1CCN(c2ccccn2)CC1` (some centres undefined), the inhibition in the assay filed under Rattus norvegicus [2] is 3%.
Still for that read-out and setting: next, `C[C@H]1CC2C([C@@H](O)C[C@@]3(C)C2CC[C@]3(O)C(=O)CN2CCN(c3ccccn3)CC2)[C@@]2(C)C=CC(=O)C=C12` (some centres undefined): 0%; `C[C@]12CC(=O)[C@H]3[C@@H](CCC4=CC(=O)CC[C@@]43C)[C@@H]1CC[C@@H]2C(=O)CN1CCN(c2ccccn2)CC1`: 14%.
Take `CCN(CC)c1ccc(N2CCN(CC(=O)[C@H]3[C@H](C)CC4C5CCC6=CC(=O)C=C[C@]6(C)C5=CC[C@@]43C)CC2)nc1N(CC)CC.O=C(O)/C=C/C(=O)O` (some centres undefined): the “Increase in LD50” value came out at 15% with Mus musculus [6] and 46% with Mus musculus [7]. Moreover, the Lowest effective dose in the assay filed under Mus musculus [3] was 0.003 mg/kg. In addition, the IC50 in the assay listed under Rattus norvegicus [1] came to 3 µM.
The compound `C[C@]12CCC(=O)C=C1CC[C@@H]1[C@@H]2CC[C@@]2(C)[C@H]1CC[C@]2(O)C(=O)CN1CCN(c2ccccn2)CC1` yielded an inhibition in the assay listed under Rattus norvegicus [2] of 26%.
The same measure, in the same setting: with `C[C@]12CCC(=O)C=C1CCC1C2[C@H](O)C[C@@]2(C)C1CC[C@]2(O)C(=O)CN1CCN(c2ccccn2)CC1` (some centres undefined) the figure was 20%.
The compound `C[C@]12CCC(=O)C=C1CCC1C2=CC[C@@]2(C)C1CC[C@]2(O)C(=O)CN1CCN(Cc2ncccc2O)CC1` (some centres undefined) showed an inhibition in the assay filed under Rattus norvegicus [2] of 5%.
In the case of `C[C@@H]1C[C@H]2[C@@H]3CCC4=CC(=O)C=C[C@]4(C)C3=CC[C@]2(C)[C@H]1C(=O)CN1CCN(c2cc(N3CCCC3)nc(N3CCCC3)n2)CC1` [TIRILAZAD], the “Increase in LD50” value was 14% in the assay on Mus musculus [6] and 20% with Mus musculus [7]. Also, the Lowest effective dose in the assay filed under Mus musculus [3] came out at 0.003 mg/kg. In the assay listed under Rattus norvegicus [1], this compound came in with an IC50 of 18 µM.
With `C[C@@H]1CC2C3CCC4=CC(=O)C=C[C@]4(C)C3=CC[C@]2(C)[C@H]1C(=O)CN1CCN(c2ccccn2)CC1` (some centres undefined), the Lowest effective dose in the assay filed under Mus musculus [3] is 10 mg/kg. The same compound had an inhibition in the assay filed under Rattus norvegicus [2] of 4%.
Turning to `C[C@H]1C[C@@H]2[C@H]([C@@H](O)C[C@@]3(C)[C@H]2CC[C@]3(O)C(=O)COC(=O)CCC(=O)[O-])[C@@]2(C)C=CC(=O)C=C12.[Na+]` [METHYLPREDNISOLONE SODIUM SUCCINATE], the “Increase in LD50” value in the assay with Mus musculus [6] was 0%; with Mus musculus [7], 20%. For the same compound, the Lowest effective dose in the assay listed under Mus musculus [3] was 15 mg/kg. In the assay filed under Rattus norvegicus [2], this compound yielded an inhibition of 0%.

The record behind these values is ChEMBL document CHEMBL1124738, “Novel 21-aminosteroids that inhibit iron-dependent lipid peroxidation and protect against central nervous system trauma” (J Med Chem, 1990).
